Results from ChEMBL document CHEMBL3414467, “Exploring the 7-oxo-thiazolo[5,4-d]pyrimidine core for the design of new human adenosine A3 receptor antagonists. Synthesis, molecular modeling studies and pharmacological evaluation” (Eur J Med Chem, 2015).

How the values were obtained:
[1] = biological target: T1, Adenosine receptor A2b (Homo sapiens) (UniProt P29275); assay: Antagonist activity against human adenosine A2B receptor expressed in CHO cells assessed as inhibition of NECA-induced cAMP production at 1 uM by scintillation counting method; format: functional, cell-based
T1 sequence (whole entry): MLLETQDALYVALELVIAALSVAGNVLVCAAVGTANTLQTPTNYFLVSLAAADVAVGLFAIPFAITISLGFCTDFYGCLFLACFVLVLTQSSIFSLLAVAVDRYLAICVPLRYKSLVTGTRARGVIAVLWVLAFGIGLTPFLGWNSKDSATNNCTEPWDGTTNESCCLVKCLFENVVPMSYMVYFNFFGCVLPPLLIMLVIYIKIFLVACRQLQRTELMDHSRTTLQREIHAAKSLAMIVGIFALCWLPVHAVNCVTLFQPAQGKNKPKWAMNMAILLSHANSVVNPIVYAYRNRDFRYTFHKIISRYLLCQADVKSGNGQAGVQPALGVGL
Procedure, shortened: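 hA2B-transfected CHO cells (1 × 10⁶ cells/assay) in buffered saline-glucose medium with 2 IU/mL adenosine deaminase and Ro 20-1724, preincubated 10 min at 37 °C, stimulated with 200 nM NECA; test compounds at 1 μM, reported as percent inhibition. Stopped with cold 6% TCA, ether-extracted; cAMP measured by competition binding with [3H]cAMP and beef adrenal binding protein.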

[2] = biological target: T2, Adenosine receptor A1 (Homo sapiens) (UniProt P30542); assay: Displacement of [3H]DPCPX from human adenosine A1 receptor expressed in CHO cell membranes at 1 uM incubated for 120 mins by scintillation counting method
T2 sequence (whole entry): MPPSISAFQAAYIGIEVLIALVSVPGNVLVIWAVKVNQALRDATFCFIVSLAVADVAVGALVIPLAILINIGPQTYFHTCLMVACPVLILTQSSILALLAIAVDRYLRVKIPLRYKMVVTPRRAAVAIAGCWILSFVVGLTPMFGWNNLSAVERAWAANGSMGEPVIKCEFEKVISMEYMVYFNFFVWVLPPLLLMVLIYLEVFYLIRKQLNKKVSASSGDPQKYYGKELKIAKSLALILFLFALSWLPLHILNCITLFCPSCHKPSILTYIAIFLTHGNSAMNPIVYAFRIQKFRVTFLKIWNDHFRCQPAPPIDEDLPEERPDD
Procedure, shortened: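 Membranes from hA1-CHO cells (50 μg protein/assay), pretreated with adenosine deaminase 2 IU/mL, 30 min at 37 °C. Incubated with 1 nM [3H]DPCPX in 50 mM Tris HCl pH 7.4 for 120 min at 25 °C. Nonspecific binding defined with 1 μM DPCPX. Test compounds at 1 μM, reported as percent inhibition. Separation by GF/B filtration; read by scintillation counting.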

Adenosine receptor A3 [3] = biological target: T3, Adenosine receptor A3 (Homo sapiens, UniProt P0DMS8); assay: Displacement of [125I]AB-MECA from human adenosine A3 receptor expressed in CHO cell membranes incubated for 120 mins by scintillation counting method
T3 sequence (P0DMS8 whole entry): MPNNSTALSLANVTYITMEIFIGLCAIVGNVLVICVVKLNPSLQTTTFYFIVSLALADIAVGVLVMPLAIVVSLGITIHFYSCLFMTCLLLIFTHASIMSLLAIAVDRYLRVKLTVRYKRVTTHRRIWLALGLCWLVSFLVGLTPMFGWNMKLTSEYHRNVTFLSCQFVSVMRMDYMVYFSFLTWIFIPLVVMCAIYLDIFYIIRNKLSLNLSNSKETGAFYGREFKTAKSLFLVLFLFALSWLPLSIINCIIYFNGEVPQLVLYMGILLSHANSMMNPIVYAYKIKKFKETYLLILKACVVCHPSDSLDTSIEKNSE
Procedure, shortened: (§1)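 Membranes from hA3-CHO cells (50 μg protein/assay), pretreated with 2 IU/mL adenosine deaminase. Incubated with 0.5 nM [125I]AB-MECA in 50 mM Tris HCl, 10 mM MgCl2, 1 mM EDTA, pH 7.4, with six to eight compound concentrations; percent inhibition taken at 1 μM. Ki from IC50 by Cheng–Prusoff, means of four assays in duplicate.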

[4] = biological target: Adenosine receptor A2a (Homo sapiens) (UniProt P29274); assay: Displacement of [3H]ZM241385 from human adenosine A2A receptor expressed in CHO cell membranes at 1 uM incubated for 60 mins by scintillation counting method
Sequence of Adenosine receptor A2a (Homo sapiens) (P29274 whole entry): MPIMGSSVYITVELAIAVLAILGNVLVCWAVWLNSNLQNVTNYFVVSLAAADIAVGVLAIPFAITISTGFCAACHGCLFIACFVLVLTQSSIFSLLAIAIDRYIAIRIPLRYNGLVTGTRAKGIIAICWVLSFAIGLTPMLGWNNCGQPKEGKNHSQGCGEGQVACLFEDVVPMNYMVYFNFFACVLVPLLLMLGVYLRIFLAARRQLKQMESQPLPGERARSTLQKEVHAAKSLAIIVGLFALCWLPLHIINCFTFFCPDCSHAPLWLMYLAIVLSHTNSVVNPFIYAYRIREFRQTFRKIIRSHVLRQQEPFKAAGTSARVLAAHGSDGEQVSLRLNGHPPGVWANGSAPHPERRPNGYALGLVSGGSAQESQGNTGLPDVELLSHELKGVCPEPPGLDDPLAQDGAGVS
Procedure, shortened: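 Membranes from hA2A-CHO cells (50 μg protein/assay), deaminase-treated. Incubated with 1 nM [3H]ZM241385 in 50 mM Tris HCl, 10 mM MgCl2, pH 7.4 for 60 min at 4 °C. Nonspecific binding defined with 1 μM ZM241385. Test compounds at 1 μM, reported as percent inhibition. Filter separation; scintillation counting.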

[5] = biological target: T4, Adenosine receptor A3 (Homo sapiens) (UniProt P0DMS8); assay: Displacement of [125I]AB-MECA from human adenosine A3 receptor expressed in CHO cell membranes at 1 uM incubated for 120 mins by scintillation counting method; procedure, shortened: as §1
T4 sequence (whole entry): T3 sequence (P0DMS8 whole entry)

Adenosine receptor A3 [6] = biological target: T3, Adenosine receptor A3; assay: Antagonist activity against human adenosine A3 receptor expressed in CHO cells assessed as blockade of Cl-IB-MECA-induced inhibition of forskolin-induced cAMP production by scintillation counting method; format: functional, cell-based
Procedure, shortened: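 hA3-transfected CHO cells (1 × 10⁶ cells/assay) in buffered medium pH 7.4 with 2 IU/mL adenosine deaminase and Ro 20-1724, preincubated 10 min at 37 °C; antagonists tested against 100 nM Cl-IB-MECA. Stopped with cold TCA; cAMP measured by [3H]cAMP competition binding with adrenal binding protein. IC50 from sigmoid nonlinear regression, mean of four experiments.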

Compound	inhibition [1] [%]	inhibition [2] [%]	Ki (Adenosine receptor A3 [3]) [nM]	inhibition [4] [%]	inhibition [5] [%]	IC50 (Adenosine receptor A3 [6]) [nM]
COc1cccc(Nc2nc3c(=O)[nH]c(C)nc3s2)c1	1	8	113	1	–	–
Cc1nc2sc(Nc3ccc(Cl)c(Cl)c3)nc2c(=O)[nH]1	1	30	–	16	25	–
Cc1nc2sc(-c3ccc(F)cc3)nc2c(=O)[nH]1	17	1	107	15	–	–
Cc1nc2sc(Cc3ccccc3)nc2c(=O)[nH]1	1	11	427	1	–	–
Cc1nc2sc(-c3ccco3)nc2c(=O)[nH]1	2	37	–	1	20	–
Cc1nc2sc(-n3ccnc3)nc2c(=O)[nH]1	1	1	–	1	8	–
Cc1nc2sc(-c3ccc(Cl)cc3)nc2c(=O)[nH]1	1	1	18	1	–	42
CCOc1nc(C)nc2sc(-c3ccccc3)nc12	1	11	–	1	6	–
Cc1nc2sc(Nc3cccc(Cl)c3)nc2c(=O)[nH]1	1	44	–	21	48	–
Cc1nc2sc(Nc3ccccc3)nc2c(=O)[nH]1	1	24	–	14	45	–
CCOc1nc(C)nc2sc(Nc3cccc(OC)c3)nc12	1	3	110	25	–	–
Cc1nc2sc(-c3ccc(C(F)(F)F)cc3)nc2c(=O)[nH]1	1	1	–	37	32	–
Cc1cccc(Nc2nc3c(=O)[nH]c(C)nc3s2)c1	1	12	450	8	–	–
COc1ccc(-c2nc3c(=O)[nH]c(C)nc3s2)cc1	3	10	38	1	–	–
CCOc1nc(C)nc2sc(-c3ccc(C)cc3)nc12	1	1	–	1	5	–
Cc1nc2sc(-c3cccnc3)nc2c(=O)[nH]1	1	1	–	1	33	–
Cc1nc2sc(-c3ccc(C(=O)O)cc3)nc2c(=O)[nH]1	1	1	–	1	1	–

Compound	inhibition [1] [%]	inhibition [2] [%]	Ki (Adenosine receptor A3 [3]) [nM]	inhibition [4] [%]	inhibition [5] [%]	IC50 (Adenosine receptor A3 [6]) [nM]
Cc1nc2sc(-c3cccc(C(F)(F)F)c3)nc2c(=O)[nH]1	17	1	–	15	15	–
COc1cccc(-c2nc3c(=O)[nH]c(C)nc3s2)c1	4	1	–	12	28	–
Cc1nc2sc(-c3ccc(O)cc3)nc2c(=O)[nH]1	1	1	–	1	15	–
Cc1ccc(-c2nc3c(=O)[nH]c(C)nc3s2)cc1	3	17	33	2	–	–
COc1ccc(Nc2nc3c(=O)[nH]c(C)nc3s2)cc1	1	1	–	1	36	–
CCOc1nc(C)nc2sc(-c3ccc(Cl)cc3)nc12	1	6	–	9	10	–
Cc1nc2sc(-c3cccc(F)c3)nc2c(=O)[nH]1	1	1	109	1	–	–
Cc1nc2sc(-c3cccs3)nc2c(=O)[nH]1	1	4	248	1	–	–
Cc1ccc(Nc2nc3c(=O)[nH]c(C)nc3s2)cc1	1	20	–	18	47	–
Cc1nc2sc(-n3cccc3)nc2c(=O)[nH]1	3	1	227	9	–	–
Cc1cccc(-c2nc3c(=O)[nH]c(C)nc3s2)c1	1	1	384	31	–	–
CCOc1nc(C)nc2sc(Nc3ccccc3)nc12	1	2	–	3	45	–
Cc1nc2sc(-c3ccccc3)nc2c(=O)[nH]1	1	11	85	1	–	221
Cc1nc2sc(-c3cccc(Cl)c3)nc2c(=O)[nH]1	1	24	826	10	–	–
Cc1nc2sc(Nc3ccc(Cl)cc3)nc2c(=O)[nH]1	1	33	–	18	49	–
Cc1nc2sc(-c3ccncc3)nc2c(=O)[nH]1	1	1	–	1	15	–
